The results in this text go back to ChEMBL document CHEMBL4513216, “Probing the Open Global Health Chemical Diversity Library for Multistage-Active Starting Points for Next-Generation Antimalarials” (ACS Infect Dis, 2020).

The series in a line: Toxicity liver stage against HepG2, at 10uM. The arrangement: test concentration 10 uM, cell line HepG2-A16-CD81EGFP. The series is classed as cell-based. The settings on record: human, HepG2-A16-CD81EGFP cells; read-out: INHIBITION
The gist of the method: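 Uninfected HepG2-A16-CD81EGFP cells, 3 × 10^3 per well, 1536-well, plated on prespotted compound at 10 μM final, parasite-free screening media added to match infected plates; puromycin 10 μM positive, DMSO 0.5% negative; run in parallel with 48 h PbLuc assay at 37 °C, 5% CO2; viability by CellTiter-Glo luminescence, normalized to controls.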
Consider `O=C(c1ccno1)N1CCC2(CC1)C(=O)N(CC1CC1)c1ccccc12`, for which the cytotoxicity at 10 µM is 7.85%.

As to `CS(=O)(=O)N1CC[C@H]2C[C@@H](C(=O)N3CCOCC3)O[C@@H]2C1`, the cytotoxicity at 10 µM is 2.28%. Then `COc1ccc(NC(=O)c2cnc(C3CCN(C(C)=O)C3)nc2C)cc1` (stereo unspecified), with -2.6%; and `COc1nsc2nc(C3CCCN3c3ncccn3)ccc12` (stereo unspecified), with 10.5%. For `Cc1cccc(C)c1Nc1noc2c1CN(C(=O)c1cn(C)cn1)CC2`, the cytotoxicity at 10 µM came out at 12.9%. With `Cc1nccc(N2CCN(C3CCOCC3)CC(C(=O)N(C)C)C2)n1` (stereo unspecified) the figure was 2.12%.

On to `c1cnc(C2CCCN(Cc3ccsc3)C2)cn1` (stereo unspecified), for which the cytotoxicity at 10 µM is -5.67%.

As for `Cc1ncc(CN2CCC(c3nc(O)cc(-c4ccsc4)n3)CC2)cn1`, the cytotoxicity at 10 µM was -11.8%. On to `O=C(CC1CCN(CCc2ccccc2)CC1)NC1CCOCC1`, for which the cytotoxicity at 10 µM was 3.31%. In the case of `CCCC(=O)N1CCCC(c2cc3cccnc3c(O)n2)C1` (stereo unspecified), the cytotoxicity at 10 µM is 7.53%. `O=C(CCN1CCc2ccccc21)N1CC(C(=O)N2CCOCC2)C1`: the cytotoxicity at 10 µM is -26.7%. In the case of `O=C(Cc1ccsc1)N1CCC(c2noc(-c3cccnc3)n2)CC1`, the cytotoxicity at 10 µM is -18.2%. `O=C(c1ccc(O)nc1)N1Cc2ccccc2OC2(CCOCC2)C1`: the cytotoxicity at 10 µM is -44.2%. On to `CNC(=O)C1CN(Cc2c[nH]cn2)CCN(C2CCOCC2)C1` (stereo unspecified), for which the cytotoxicity at 10 µM is -17%. With `Cc1ncsc1CN1CCN(C2CCOCC2)CC(C(N)=O)C1` (stereo unspecified), the cytotoxicity at 10 µM turned out to be 14.4%. As to `COc1ccccc1CN1CCc2c(nc(-c3ccccn3)[nH]c2=O)C1`, the cytotoxicity at 10 µM is -19.7%.

`CC(=O)N1CCCC1c1ccc(-c2c(C)noc2C)cn1` (stereo unspecified): the cytotoxicity at 10 µM amounted to 2.88%. Consider `CC(=O)Nc1ccc(SCC(O)COCc2ccc3c(c2)OCO3)cc1` (stereo unspecified), for which the cytotoxicity at 10 µM stood at 3.56%. `Cc1ccc(N2CCCN(C(=O)C(C)OCC3CC3)CC2)nn1` (stereo unspecified): the cytotoxicity at 10 µM stood at 0.0479%. Turning to `O=C(CC1OCCc2ccccc21)NCCn1cccc1` (stereo unspecified), the cytotoxicity at 10 µM is 1.71%. Turning to `COCc1nnc(-c2cccc(C(=O)N(C)CC(C)(C)C)c2)o1`, the cytotoxicity at 10 µM is -11.1%. `Cc1ocnc1CNC(=O)Nc1ccc(N2CCOC(C)C2)cc1` (stereo unspecified): the cytotoxicity at 10 µM was -2.8%. In the case of `O=C(NCc1nncn1C1CC1)c1cccnc1Oc1ccccc1`, the cytotoxicity at 10 µM turned out to be 1.57%. Take `O=C(NCc1nncn1C1CC1)c1ccccc1OCC1CC1`: the cytotoxicity at 10 µM was 3.36%. `COc1c(C2CCCN2CCOc2ccccc2C#N)c(C)nn1C` (stereo unspecified): the cytotoxicity at 10 µM stood at 2.59%. On to `COc1cc(C2(C(=O)NC3CCN(CC4CC4)CC3)CC2)ccc1C`, for which the cytotoxicity at 10 µM was -11.2%. With `CCS(=O)(=O)c1ccc(N2CCC(NC(=O)NC(C)CO)CC2)cc1` (stereo unspecified) the figure was 13.9%; with `CS(=O)(=O)Cc1ccc(C(=O)N2CCCC(n3cncn3)C2)o1` (stereo unspecified), -9%; with `CC1CN(C)c2ccccc2CN1C(=O)c1ccoc1` (stereo unspecified), -2.84%.

With `COCCCN(Cc1ccncc1)C(=O)CSc1ccc(F)cc1`, the cytotoxicity at 10 µM was 0.807%. `O=S(=O)(Cc1c(F)cccc1Cl)Cc1nnnn1C1CC1`: the cytotoxicity at 10 µM is -5.19%. With `CCC(=O)N1CCC(NC2CCSCC2)C1` (stereo unspecified), the cytotoxicity at 10 µM is 2.85%. With `Cc1occc1CNC(=O)Nc1ccc2nc(N3CCOCC3)oc2c1` the figure was 9.5%; with `CNC(=O)C(C)(C)CNC(=O)Nc1cc(C)ccn1`, 11.7%. For `O=C(O)c1c(Cl)ncn1-c1cccc2ccccc12`, the cytotoxicity at 10 µM is 1.76%.

Turning to `CC1(C)CN=C(N2CCN(CC3CCCO3)CC2)S1` (stereo unspecified), the cytotoxicity at 10 µM is -8.41%. Then `CC(=O)NCCCC(=O)NC1(c2ccc(Cl)c(Cl)c2)CC1`, with -7.79%; and `Cc1nonc1NC(=O)c1ccc(F)c(COCC2CC2)c1`, with 18.6%. As to `CC(=O)N1CCCc2cc(NC(=O)NCCc3cnn(C)c3)ccc21`, the cytotoxicity at 10 µM is -5.42%. With `Cc1cc(=O)c(C(=O)N(C)Cc2ccc(Cl)c(F)c2)c[nH]1` the figure was 9.39%; with `CCc1nc(C2CCCN2C(=O)CCCOc2cccc(F)c2)no1` (stereo unspecified), 11.1%; with `Cc1noc([C@H]2C[C@@H]3CCN(C(=O)c4cccn4C)C[C@H]3O2)n1`, -103%. With `CC(=O)N1CCOC2(CCN(C(=O)c3cnoc3C)CC2)C1` the figure was -0.0788%; with `CN(Cc1nc(-c2ccccc2)no1)Cc1cnc(N2CCOCC2)s1`, -1.48%; with `Cc1ccccc1N1CCN(C(=O)c2cnc(N(C)C)nc2C)C(C)C1` (stereo unspecified), 15.3%. Then `N[C@H]1CN(C(=O)c2ccc(Cl)cc2F)C[C@@H]1C1CC1`, with -44.3%.

In the case of `CN(C)[C@H]1CCN(c2ccnc(C(=O)NCc3ccco3)c2)C1`, the cytotoxicity at 10 µM came out at 4.12%. Then `CC(C)(O)CCc1cccc(C(=O)NCC2COCCO2)c1` (stereo unspecified), with -6.38%. As to `Cc1cc(C)n(Cc2cc(C(=O)N[C@H]3CCCCNC3=O)n[nH]2)n1`, the cytotoxicity at 10 µM came out at 5.97%. For `CCCS(=O)(=O)N1CCC2(CCC(=O)N(CCc3ccccc3)C2)CC1`, the cytotoxicity at 10 µM is 6.84%. As to `CC(C(=O)N(C)Cc1noc(C2CCC2)n1)N1CCc2ccccc2C1` (stereo unspecified), the cytotoxicity at 10 µM is -79.1%. For `CCC(CO)N(Cc1cccc(-n2cccn2)c1)Cc1ccccn1` (stereo unspecified), the cytotoxicity at 10 µM came out at 6.95%. For the compound `COc1cccc(OC)c1OCCN1C(=O)CCNC1=O`, the cytotoxicity at 10 µM is -7.89%. As to `CNC(=O)[C@@H]1C[C@@H](NC(=O)c2cn(C)nc2C)CN1Cc1sccc1C`, the cytotoxicity at 10 µM was -5.58%. As for `CC(C)c1nc(-c2ccc(=O)[nH]n2)n(-c2ccc3c(c2)OCO3)n1`, the cytotoxicity at 10 µM stood at 6.46%. Then `COc1cccc(-c2cc(NCCN(C)C)nc3[nH]ccc23)n1`, with -3.97%. Take `Cc1cc(C)n(CCCN(C)C(=O)CN2CC3(CCNCC3)OC2=O)n1`: the cytotoxicity at 10 µM came to 5.25%. On to `O=S(=O)(Cc1ccccc1CN1CCOCC(O)C1)c1ccccc1` (stereo unspecified), for which the cytotoxicity at 10 µM is -22.8%. In the case of `Cc1nc(O)cc(CCNc2nc(N(C)C)nc(C)c2C)n1`, the cytotoxicity at 10 µM was -3.03%. With `COc1ccc(F)c(CN2CCCC(c3cc(O)nc(C)n3)C2)c1` (stereo unspecified) the figure was 7.3%; with `CCc1nc(CNc2ccc(-c3nc(C4CC4)no3)cn2)no1`, -6.14%. `CC(C)c1noc(C2CCCN2C(=O)CN2CCc3ccccc32)n1` (stereo unspecified): the cytotoxicity at 10 µM was -8.76%. Then `COc1ccc(C(=O)C2CCCN(c3cnccn3)C2)c(C)c1` (stereo unspecified), with -2.69%; and `CCc1ccc2nc(C)cc(C(=O)N3C[C@H]4CCC[C@@]4(CO)C3)c2c1`, with -2.37%; and `CCc1cc(N(C)Cc2ncc[nH]2)nc(N2CCOCC2)n1`, with -1.61%. Regarding `COCCN(Cc1ccncc1)C(=O)C1COc2c(cccc2OC)C1` (stereo unspecified), the cytotoxicity at 10 µM was -14.6%. Regarding `Cc1ccc(CNC(=O)N(C)Cc2cnn(C)c2)s1`, the cytotoxicity at 10 µM is -11.2%. Regarding `N#Cc1ccc(CN2CCCC2Cn2cccn2)c(F)c1` (stereo unspecified), the cytotoxicity at 10 µM is -9.2%.

Take `CC(C)N(Cc1ccccn1)Cc1nc2c(cnn2C)c(=O)[nH]1`: the cytotoxicity at 10 µM was -6.42%. As for `Cc1nc(C)c(CC(=O)Nc2nnc(C(C)C)s2)c(=O)[nH]1`, the cytotoxicity at 10 µM was -7.16%.

With `Cc1ccc(O)c(CNCC2CCCN2c2cccnn2)n1` (stereo unspecified), the cytotoxicity at 10 µM was -7.92%. In the case of `O=C(CCN1C(=O)CCC1=O)NCC1(c2c(F)cccc2F)CCCC1`, the cytotoxicity at 10 µM was -9.47%. Regarding `Cc1cccnc1NC(=O)c1ccc(-n2ncc(C#N)c2N)cc1`, the cytotoxicity at 10 µM is -9.35%. Consider `Cc1cc(CNC(=O)CN2CCCC(Cn3cncn3)C2)ccc1F` (stereo unspecified), for which the cytotoxicity at 10 µM was -9.92%.

Turning to `Cc1noc(C)c1C(=O)NCc1ccc(N2CCCCCC2)nc1`, the cytotoxicity at 10 µM was found to be 2.76%.

Turning to `CCc1[nH]ncc1C(=O)N1CCOC(c2nc(C)n[nH]2)C1` (stereo unspecified), the cytotoxicity at 10 µM is -8.69%.

For `O=C(CCc1ccccc1Br)NS(=O)(=O)c1ccc2c(c1)OCCO2`, the cytotoxicity at 10 µM was -10.7%. Then `Cc1cc(C)n(C2CN(CCC(=O)NC3CCCCC3)C2)n1`, with 1.04%; and `CN1CCN(C2CCN(CCOc3ccc(F)cc3)CC2)C1=O`, with -7.8%; and `CC(C)OCCN1CCC(N2CCN(C)C2=O)CC1`, with -11.4%. As for `COCCN1CCC(NCc2cccc(F)c2)C1` (stereo unspecified), the cytotoxicity at 10 µM is -8.85%. As to `Cc1nc(CN2CCCC(N(C)CCc3ccncc3)C2)no1` (stereo unspecified), the cytotoxicity at 10 µM is -6.93%.

Consider `COc1c(CNCc2cnn(C)c2)c(C(C)C)nn1C`, for which the cytotoxicity at 10 µM was -7.39%. On to `Cc1noc(C)c1C(=O)N1CCCC1c1c(C)nn(C)c1Cl` (stereo unspecified), for which the cytotoxicity at 10 µM is -12.6%. Turning to `Cc1ncc2c(n1)CN(Cc1noc(C3CC3)n1)CC2`, the cytotoxicity at 10 µM was -13.4%. Turning to `COc1cccc(COCC(=O)N2CCCC(c3cc(C)[nH]n3)C2)c1` (stereo unspecified), the cytotoxicity at 10 µM is -6.81%. As for `CNCC1CCC(c2cc(CN(C)C(=O)c3cnccn3)n(C)n2)CC1` (stereo unspecified), the cytotoxicity at 10 µM was -5.1%. For the compound `COc1ccc(CN(Cc2c[nH]cn2)CC2CCCO2)c(OC)c1` (stereo unspecified), the cytotoxicity at 10 µM was -26%. With `c1ccc(CN2Cc3[nH]nc(COc4cccnc4)c3C2)nc1`, the cytotoxicity at 10 µM was -109%. Then `O=C(c1cccnc1)N1CCc2ncnc(C3CCOC3)c2CC1` (stereo unspecified), with 4.22%; and `CC(C)c1nc(C2CCCNC2)no1` (stereo unspecified), with 0.684%. For the compound `Cc1noc(C)c1CN1CCc2ncnc(-c3cccnc3)c2CC1`, the cytotoxicity at 10 µM is -97.9%. Take `Cn1ccnc1C(=O)N1CCC2(CCN2Cc2ccc(F)cc2)C1` (stereo unspecified): the cytotoxicity at 10 µM was -97%. Turning to `CN(Cc1ccco1)C[C@H]1OC[C@@H]2CCN(Cc3cccs3)C[C@@H]21`, the cytotoxicity at 10 µM was 8.11%. Turning to `O=C(NC1CC1)[C@H]1C[C@H]2OCC[C@H]2N(CC2CCOCC2)C1`, the cytotoxicity at 10 µM was 2.98%. In the case of `NC1CCC(n2cc(C(=O)NC3CCc4ccccc4C3)nn2)CC1` (stereo unspecified), the cytotoxicity at 10 µM is -4.42%.
